Assay results as given in ChEMBL document CHEMBL4229494, “Novel tertiary sulfonamides as potent anti-cancer agents” (Bioorg Med Chem, 2018).
Converted amounts (≈) assume the structure as drawn.

Tests used:
[1] = Inhibition of Wnt3A-induced Wnt transcription (unknown origin) expressed in HEK293 cells coexpressing TK-driven Rluc after 20 to 22 hrs by super-top flash reporter gene assay; format: cell-based; settings: Homo sapiens
In short: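 HEK-293 cells (DMEM, 10% FBS) were co-transfected with Super(8x)TOPflash, a Wnt3A expression vector and TK-driven Renilla luciferase. After 8 h at 37 °C, 5% CO2, cells were seeded at 25,000/well and treated at 1.6, 8, 40, 200, 1000 or 5000 nM, or with DMSO, for 20-22 h in triplicate. Firefly/Renilla luminescence was taken relative to DMSO, and IC50 was found by nonlinear regression.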

MCF7 [2] = experiment: Induction of apoptosis in human MCF7 cells after 24 hrs by caspase-Glo 3/7 reagent based luminescence assay; format: functional, cell-based; settings: MCF7, 24 h
In short: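 MCF-7 cells were plated at 25,000/well (DMEM, 10% FBS) and grown 24 h, then treated at 1.6 nM–5 µM or with DMSO for 24 h. Caspase 3/7 activity was read by Caspase-Glo 3/7 luminescence. Triplicate signals relative to DMSO were analysed by nonlinear regression.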

MDA-MB-231 = experiment: Antiproliferative activity against human MDA-MB-231 cells after 24 hrs by SYBR green dye based fluorescence assay; format: functional, cell-based; settings: MDA-MB-231, 24 h
In short: (§1)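 Cells were plated at 500/well in DMEM/10% FBS and allowed to attach for 24 h at 37 °C, 5% CO2. They were then exposed to 1.6 nM–5 µM or DMSO. One plate was harvested every 24 h over 7 days and frozen at -20 °C. DNA was quantified by SYBR Green fluorescence (Ex495/Em535). Triplicate values relative to DMSO went to nonlinear regression for IC50.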

MCF7 [3] = experiment: Antiproliferative activity against human MCF7 cells after 24 hrs by SYBR green dye based fluorescence assay; format: functional, cell-based; settings: MCF7, 24 h; in short: as §1
[4] = Solubility of the compound; format: physicochemical
[5] = Lipophilicity, log D of the compound at pH 3; format: physicochemical; settings: buffer
[6] = Lipophilicity, log D of the compound at pH 7; format: physicochemical; settings: buffer

## O=C1CCCN1c1ccc(S(=O)(=O)N2CCc3ccccc32)cc1
[1]
  IC50: > 5000 nM

## COc1ccc2c(c1)N(C)CCN2S(=O)(=O)c1ccc(N2CCCC2=O)cc1
MCF7 [2]
  EC50: 46 nM
[1]
  IC50: 17 nM
MDA-MB-231
  IC50: 14 nM
MCF7 [3]
  IC50: 14 nM
[4]
  solubility: 69.6 µM (≈ 27.9 µg/mL)
[5]
  logD: 2.9
[6]
  logD: 3

## O=C1CCCN1c1ccc(S(=O)(=O)N2CCCCC2)cc1
[1]
  IC50: > 5000 nM

## O=C1CCCN1c1ccc(C(=O)N2CCCc3ccccc32)cc1
[1]
  IC50: > 5000 nM

## O=C1CCCN1c1ccc(S(=O)(=O)N2CCCc3ccccc32)cc1
MCF7 [2]
  EC50: 23 nM
[1]
  IC50: 25 nM
MDA-MB-231
  IC50: 15 nM
MCF7 [3]
  IC50: 17 nM
[4]
  solubility: 7.8 µM (≈ 2.78 µg/mL)
[5]
  logD: 2.5
[6]
  logD: 2.5

## O=C1CCCN1c1ccc(S(=O)(=O)N2CCCC3CCCCC32)cc1 (configuration not stated)
[1]
  IC50: > 5000 nM

## COc1ccc2c(c1)CCCN2S(=O)(=O)c1ccc(N2CCCC2=O)cc1
MCF7 [2]
  EC50: 16 nM
[1]
  IC50: 6 nM
MDA-MB-231
  IC50: 20 nM
MCF7 [3]
  IC50: 25 nM

## O=S(=O)(c1ccc(N2CCC=N2)cc1)N1CCCc2ccccc21
[1]
  IC50: 15 nM
[4]
  solubility: 19 µM (≈ 6.49 µg/mL)
[5]
  logD: 1.5
[6]
  logD: 2.9

## O=C1CCCN1c1ccc(S(=O)(=O)N2CCN(CCO)c3ccccc32)cc1
[1]
  IC50: > 5000 nM

## O=C1CCCCN1c1ccc(S(=O)(=O)N2CCCc3ccccc32)cc1
[1]
  IC50: > 5000 nM

## O=S(=O)(c1ccc(-n2cncn2)cc1)N1CCCc2ccccc21
MCF7 [2]
  EC50: > 5000 nM
[1]
  IC50: > 5000 nM
MDA-MB-231
  IC50: > 5000 nM
MCF7 [3]
  IC50: > 5000 nM

## O=S(=O)(c1ccc(-n2cccn2)cc1)N1CCCc2ccccc21
[1]
  IC50: 1650 nM

## O=C1CCCN1c1ccc(S(=O)(=O)N2CCCc3ncccc32)cc1
[1]
  IC50: > 5000 nM

## CC1CN(C)c2ccccc2N1S(=O)(=O)c1ccc(N2CCCC2=O)cc1 (racemic)
[1]
  IC50: 9 nM
[4]
  solubility: 23.1 µM (≈ 8.9 µg/mL)
[5]
  logD: 3.3
[6]
  logD: 3.6

## CCCN(c1ccccc1)S(=O)(=O)c1ccc(N2CCCC2=O)cc1
MCF7 [2]
  EC50: > 5000 nM
[1]
  IC50: > 5000 nM
MDA-MB-231
  IC50: > 5000 nM
MCF7 [3]
  IC50: > 5000 nM
